Diaph act CS = diaphorase activation or chemical reduction counter-screen | activation factor at 20 µM | Diaphorase/resazurin coupled assay, resorufin fluorescence, 16 min; active compounds read high; 1 = vehicle wells, 0 = NADH-free wells | 0.005% of 190,000 active;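 active = diaphorase activity raised at least twofold by the compound at 20 µM; inactive = activation factor below 2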
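Material: purified diaphorase enzyme from Clostridium kluyveri / Medium: HEPES pH 7.4 buffer with MgCl2 and Tween 20 / Schedule: enzyme reaction of 16 min at room temperature / Measured by: resorufin fluorescence, excitation 544 nm, emission 590 nm / Evaluation: rise in resorufin formation, marking diaphorase activation or chemical reduction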
L major viab = reduces viability of Leishmania major promastigotes; resazurin fluorescence viability; inhibition, % at 10 µM; 9% of 200,000 active;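 also: promastigotes grown with compound for 44 hours at 28 °C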
Diaph inh CS = inhibits diaphorase or chemically oxidizes, flagging diaphorase assay artifacts; diaphorase resazurin-to-resorufin fluorescence, NADH, 16 min; bacterial (C. kluyveri) enzyme, not human; inhibition, % at 20 µM; 0.69% of 190,000 active; AID 1217;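 active = primary screen inhibition at 20 µM above a set limit, cut at about 50% in these data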
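Assay system: diaphorase enzyme from Clostridium kluyveri. Quantity: enzyme working solution with 0.14 U/mL diaphorase. Schedule: reaction incubation of 16 min at room temperature. Technique: resorufin fluorescence, excitation 544 nm, emission 590 nm. Controls: No-NADH positive control and DMSO neutral control.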
WT yeast gro inh = growth inhibition of WT yeast, mitochondrial fusion screen | 2.1% of 190,000 active | mitochondrial fusion phenotypic screen, WT strain | inhibition, % at 10 µM; in the data active = inhibition above about 58%; tested in S. cerevisiae
G6PDH counter = L. mesenteroides G6PDH inhibition counter-screen | inhibition, % at 5 µM | 0.12% of 200,000 active | Purified L. mesenteroides G6PDH, diaphorase/resazurin coupled fluorescence, 45 min | AID 1020
Each line names hits and unclear results; the compound was inactive in the other large screens. The list is not random: actives were taken first. Their share in the collection is about 11%. Rule as the data show it, unless noted: active = inhibition above about 50%; inactive = the rest.

COc1ccc(OCCOCC(O)CN2CCOCC2)cc1 (stereo not drawn)	none
COc1cc(/C=N/NC(=Nc2ccc(C)cc2)c2nc3ccccc3s2)ccc1O	WT yeast gro inh 75
Cc1onc(-c2ccccc2Cl)c1C(=O)Oc1cccc2cccnc12	none
O=C(Nc1ccc2c(c1)OCO2)N1CCN(Cc2ccco2)CC1	none
O=C(Nc1ccc(N2CCOCC2)cc1)c1ccc2nc(-c3ccco3)c(-c3ccco3)nc2c1	none
Cc1ccc(N=Nc2c(N)[nH]n3c(=O)cc(C)nc23)cc1	none
CCOc1ccc(/C=N/NC(=O)CNC(=O)c2ccc(S(=O)(=O)N3CCOCC3)cc2)cc1	none
O=C(/C=C/c1cccs1)N1CCCCC1	none
O=C(c1ccccc1-n1cccn1)N1CCc2c([nH]c3ccccc23)C1c1ccccn1 (stereo not drawn)	none
CC1(CC(=O)N/N=C/c2cc([N+](=O)[O-])c(O)cc2O)OCCO1	Diaph inh CS 60.2
COc1cccc(Cn2cnc3c(NS(=O)(=O)c4ccc(Cl)cc4)c(C)c(C)cc32)c1	L major viab 50
O=C(C1=C[C@H](C2CCCCC2)C[C@H](OCCCCO)O1)N1CCN(Cc2ccc3c(c2)OCO3)CC1	L major viab 97.1
CC1(C(=O)N/N=C/c2ccc([N+](=O)[O-])o2)CC1(Br)Br (stereo not drawn)	L major viab 98
COC(=O)c1sccc1N/N=C/c1cccc(Oc2ccccc2)c1	none
CCOc1ncccc1C(=O)NCc1ccc(OC)cc1	none
CCCCN(C)C1CCN(C(=S)Nc2ccc(OCC)cc2)CC1	L major viab 82
Cc1ccc2[nH]c(=O)c(CN(CC3CCCO3)C(=O)c3ccncc3)cc2c1 (stereo not drawn)	L major viab 70
COc1ccc(NC(=O)c2cc(-c3ccccc3Cl)no2)cc1	WT yeast gro inh 85
COc1cccc(Nc2cc(C)nc3ccccc23)c1	L major viab 87.5
CCOC(=O)c1cc(-c2ccc3c(c2)OCO3)nc2onc(C)c12	WT yeast gro inh 78
O=C(CSc1nnc(-c2cccnc2)n1-c1ccc(SC(F)F)cc1)N1CCCc2ccccc21	L major viab 88
CCN(CC)CCNCc1cc(Cl)ccc1OCc1ccccc1F	L major viab 99
c1ccc(-c2nc(N3CCNCC3)nc3ccccc23)cc1	L major viab 100
Clc1ccc(C2CC(c3ccccc3)Nc3ncnn32)cc1 (stereo not drawn)	none
Cc1ccc(SCCC(=O)N/N=C/c2cccnc2)cc1	none
Cc1cccc(OCCC(=O)NCC(=O)Nc2cccc(C)c2C)c1	L major viab 61
CCOC(=O)c1c(NC(=O)Cn2cnc([N+](=O)[O-])n2)sc2c1CCCC2	L major viab 92
COc1cccc(NC(=O)CN(c2ccc([N+](=O)[O-])cc2)S(=O)(=O)c2ccccc2)c1	L major viab 97.6
Cc1cc(C)nc(N/N=C/c2cc(C)n(CC(F)(F)F)c2C)n1	none
CSc1nc2nccc(-c3ccc(Cl)cc3)n2n1	none
CCC(C)NC(=O)CCNS(=O)(=O)c1ccc(Br)cc1 (stereo not drawn)	none
Fc1cccc(Cl)c1CSc1nnc2ccccn12	none
Cc1ccc(-c2ccc(/C=C/C(=O)c3ccccc3)o2)cc1	L major viab 89.3
COc1ccccc1NS(=O)(=O)c1ccc(C)c(NC(=O)c2ccc(S(=O)(=O)N3CCCCCC3)cc2)c1	L major viab 96.9
CC(=O)Nc1nc(-c2ccc([N+](=O)[O-])cc2)cs1	none
O=C(/C=C/c1ccccc1[N+](=O)[O-])N1CCCCC1	none
O=C(COCC(=O)N/N=C/c1ccc(F)cc1)N/N=C/c1ccc(F)cc1	none
CC(C)COC(=O)N(C)c1ccc(C(O)(C(F)(F)F)C(F)(F)F)cc1	L major viab 100
CCc1nc(SCc2ccc(Cl)cc2)n[nH]1	Diaph inh CS 64.5
COc1ccc(Br)cc1/C=C/C(=O)Nc1c(C)cccc1C	L major viab 62
Cc1cc2nc3c(c(C(F)(F)F)n2n1)CCCC3	none
COc1ccccc1C(C#N)N1N=C(C)CC1(C)C (stereo not drawn)	none
CCN1CCN(C(=S)c2ccc(Cl)cc2)CC1	L major viab 88
Cc1nc2cc(-c3ccc(Cl)cc3)nn2c(C)c1CCC(=O)NC(C)c1ccc2c(c1)OCCO2 (stereo not drawn)	L major viab 98, WT yeast gro inh 71
CCN(CC)S(=O)(=O)c1ccc(OC)c(NC(=O)Cc2cccs2)c1	none
Cc1ccc(Nc2nc(=O)c3cccnc3s2)cc1	none
COc1ccc(-c2nnc(Nc3ccc(OC)c(C(=O)N4CCCCC4)c3)c3ccccc23)cc1	L major viab 53
COc1ccc(-c2csc(NC(=O)c3cccc(S(=O)(=O)N4CCN(C)CC4)c3)n2)cc1	L major viab 63.1
Cc1c(NC(=O)Cc2ccccc2)cccc1C(=O)NN1C(=O)c2ccccc2C1=O	none
Cc1nc2ccccc2c2c(N)c3ccccc3n12	L major viab 51
O=C(Nc1ncccc1Cl)C1COc2ccccc2O1 (stereo not drawn)	none
CCN(Cc1ccccc1)C(=O)C1CCN(Cc2ccc(SC)cc2)CC1	L major viab 88
COc1ccc(N2CCN(C(CNC(=O)c3ccc4c(c3)OCO4)c3cccnc3)CC2)cc1 (stereo not drawn)	L major viab 90
COc1ccc(/C=N/NC(=O)Cn2cnc3ccccc3c2=O)cc1OC	none
CCOc1ccc(NC(=S)NCCCc2ccccc2)cc1	WT yeast gro inh 70
O=C1CCC(=O)N1c1ccc(NCCc2cccc(F)c2)c([N+](=O)[O-])c1	none
CC(C)CC1NC(=S)N(Cc2ccccc2)C1=O (stereo not drawn)	none
COc1cccc(-c2nnc(NC(=O)c3ccc(S(=O)(=O)N4CCOCC4)cc3)o2)c1	L major viab 96
COc1cc(CNCCNC(=O)c2nonc2N)ccc1OCc1ccc(Cl)cc1	L major viab 97.6
CCOC(=O)C1=C(Cc2ccc(F)cc2)C(=O)c2ccccc2C1=O	G6PDH counter 62
O=C(NNc1nc2cc3c(cc2s1)OCO3)c1ccc(F)cc1	L major viab 77
Cc1c(=O)n(OCc2c(F)cccc2F)c2ccccc2[n+]1[O-]	none (no result: Diaph act CS, Diaph inh CS, WT yeast gro inh, G6PDH counter)
O=C(NC(CO)C(O)c1ccc([N+](=O)[O-])cc1)C(Cl)Cl (stereo not drawn)	none
CC1=C(C#N)C(/C=N/OCc2ccc(F)cc2Cl)CC(=O)N1 (stereo not drawn)	none
Cc1ccc(CN2CCN(Cc3cccc4c3OCO4)CC2CCO)cc1 (stereo not drawn)	L major viab 58
CCOc1ccc2ncc(C(=O)c3ccc(OC)cc3)c(N3CCN(CC)CC3)c2c1	none
NC(=O)COC(=O)CC1CC2CCC1C2 (stereo not drawn)	none
CS(=O)(=O)c1ccc(Cl)c(NC(=O)CCl)c1	none
